pIC50: −log10 of the molar value.
Legend:
[1] = target: Human immunodeficiency virus type 1 integrase (Human immunodeficiency virus 1, UniProt Q7ZJM1); test: (§1) Inhibition of HIV1 integrase-mediated strand transfer
[2] = target: Human immunodeficiency virus type 1 integrase (Human immunodeficiency virus 1) (UniProt Q7ZJM1); test: as §1
[3] = target: T1, Cytochrome P450 2D6 (Homo sapiens, UniProt P10635); test: Activation of CYP2D6 in human liver microsomes incubated for 3 mins prior to NAPDH-addition measured after 60 mins by RP-HPLC analysis; conditions: 1 h
[4] = target: T1, Cytochrome P450 2D6; test: Inhibition of CYP2D6 in human liver microsomes using dextromethorphan as substrate incubated for 3 mins prior to NAPDH-addition measured after 60 mins by RP-HPLC analysis
[5] = target: T2, UDP-glucuronosyltransferase 1A6 (Homo sapiens, UniProt P19224); test: Activity at UGT1A6 in human liver microsomes at 50 uM incubated for 3 mins prior to NADPH-addition measured up to 120 mins by HPLC/UV analysis; assay type: ADME, Microsome
T2 sequence (P19224 whole entry): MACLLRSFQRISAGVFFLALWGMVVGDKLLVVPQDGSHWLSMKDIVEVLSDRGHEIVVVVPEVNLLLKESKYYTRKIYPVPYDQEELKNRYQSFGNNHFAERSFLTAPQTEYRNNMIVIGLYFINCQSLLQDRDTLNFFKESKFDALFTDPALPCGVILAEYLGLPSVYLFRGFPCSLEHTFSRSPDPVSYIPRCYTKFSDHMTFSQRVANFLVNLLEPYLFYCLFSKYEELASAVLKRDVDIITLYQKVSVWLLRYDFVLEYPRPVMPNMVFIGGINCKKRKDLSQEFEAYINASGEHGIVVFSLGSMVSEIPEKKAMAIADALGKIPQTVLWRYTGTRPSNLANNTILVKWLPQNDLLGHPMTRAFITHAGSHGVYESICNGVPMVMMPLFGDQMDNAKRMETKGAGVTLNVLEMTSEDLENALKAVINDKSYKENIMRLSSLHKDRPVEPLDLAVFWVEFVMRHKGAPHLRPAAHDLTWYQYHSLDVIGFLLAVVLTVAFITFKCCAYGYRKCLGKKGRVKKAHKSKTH

[6] = target: Cytochrome P450 3A4 (Homo sapiens, UniProt P08684); test: Inhibition of CYP3A4 in human liver microsomes using testosterone as substrate incubated for 3 mins prior to NAPDH-addition measured after 30 mins by RP-HPLC analysis; assay type: ADME, Microsome
Method in brief: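 CYP3A4 inhibition used pooled human liver microsomes at 0.3 mg/mL protein with testosterone as substrate (50 mM stock; 100 μM listed). Incubation ran 30 min across varying inhibitor concentrations, and kinetic analysis gave the IC50.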

[7] = target: T3, UDP-glucuronosyltransferase 2B7 (Homo sapiens, UniProt P16662); test: Activity at UGT2B7 in human liver microsomes at 50 uM incubated for 3 mins prior to NADPH-addition measured up to 120 mins by HPLC/UV analysis; assay type: ADME, Microsome
T3 sequence (P16662 whole entry): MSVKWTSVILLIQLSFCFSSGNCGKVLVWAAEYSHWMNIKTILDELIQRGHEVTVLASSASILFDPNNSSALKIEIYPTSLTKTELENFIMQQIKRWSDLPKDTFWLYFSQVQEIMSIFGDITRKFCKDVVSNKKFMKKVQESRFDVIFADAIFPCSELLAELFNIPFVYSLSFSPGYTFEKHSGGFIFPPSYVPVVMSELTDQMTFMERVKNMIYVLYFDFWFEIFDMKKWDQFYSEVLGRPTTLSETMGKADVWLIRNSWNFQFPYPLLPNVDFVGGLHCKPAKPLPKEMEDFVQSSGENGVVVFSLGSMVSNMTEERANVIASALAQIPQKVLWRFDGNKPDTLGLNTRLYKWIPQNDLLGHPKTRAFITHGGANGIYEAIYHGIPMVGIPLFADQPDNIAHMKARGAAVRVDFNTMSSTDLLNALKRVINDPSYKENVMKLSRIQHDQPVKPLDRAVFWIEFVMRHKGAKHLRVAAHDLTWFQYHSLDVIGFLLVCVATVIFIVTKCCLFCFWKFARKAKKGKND

[8] = target: T4, UDP-glucuronosyltransferase 1A1 (Homo sapiens, UniProt P22309); test: Activity at UGT1A1 in human liver microsomes at 50 uM incubated for 3 mins prior to NADPH-addition measured up to 120 mins by HPLC/UV analysis; assay type: ADME, Microsome
T4 sequence (P22309 whole entry): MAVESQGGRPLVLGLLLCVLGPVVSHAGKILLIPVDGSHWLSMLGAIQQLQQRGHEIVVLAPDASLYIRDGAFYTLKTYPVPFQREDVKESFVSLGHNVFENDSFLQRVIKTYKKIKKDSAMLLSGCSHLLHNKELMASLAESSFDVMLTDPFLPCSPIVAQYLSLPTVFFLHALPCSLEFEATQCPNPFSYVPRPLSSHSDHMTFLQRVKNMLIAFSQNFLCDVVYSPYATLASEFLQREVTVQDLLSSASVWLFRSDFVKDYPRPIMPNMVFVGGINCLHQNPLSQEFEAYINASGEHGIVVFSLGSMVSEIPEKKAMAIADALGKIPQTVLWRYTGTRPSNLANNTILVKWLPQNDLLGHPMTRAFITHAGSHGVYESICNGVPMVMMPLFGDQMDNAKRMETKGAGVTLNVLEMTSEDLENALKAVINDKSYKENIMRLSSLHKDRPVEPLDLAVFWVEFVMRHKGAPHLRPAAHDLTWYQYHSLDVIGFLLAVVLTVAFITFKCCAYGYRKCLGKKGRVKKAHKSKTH

[9] = target: T5, Cytochrome P450 2C8 (Homo sapiens, UniProt P10632); test: Inhibition of CYP2C8 in human liver microsomes using amodiaquine as substrate incubated for 3 mins prior to NAPDH-addition measured after 30 mins by RP-HPLC analysis; assay type: ADME, Microsome
T5 sequence (P10632 whole entry): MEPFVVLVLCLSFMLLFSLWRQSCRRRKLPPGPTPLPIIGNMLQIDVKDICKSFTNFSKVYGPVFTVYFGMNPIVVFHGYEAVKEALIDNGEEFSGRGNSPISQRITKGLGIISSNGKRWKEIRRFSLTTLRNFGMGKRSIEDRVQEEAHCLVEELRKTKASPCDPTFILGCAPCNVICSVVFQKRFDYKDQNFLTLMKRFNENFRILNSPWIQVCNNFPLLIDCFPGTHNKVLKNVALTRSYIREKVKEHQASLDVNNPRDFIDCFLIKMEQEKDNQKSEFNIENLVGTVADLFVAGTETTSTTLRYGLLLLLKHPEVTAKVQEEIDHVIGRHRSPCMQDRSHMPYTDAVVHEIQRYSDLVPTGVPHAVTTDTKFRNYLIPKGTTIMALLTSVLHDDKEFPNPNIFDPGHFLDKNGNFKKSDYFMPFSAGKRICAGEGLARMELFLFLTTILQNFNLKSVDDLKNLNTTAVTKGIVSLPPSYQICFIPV
Method in brief: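 CYP2C8 was assayed in pooled human liver microsomes at 0.4 mg/mL protein with amodiaquine as substrate (5 mM stock; 200 μM listed). Incubation was 30 min with varying inhibitor concentrations, and IC50 was obtained by kinetic analysis.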

T1 sequence (P10635 whole entry): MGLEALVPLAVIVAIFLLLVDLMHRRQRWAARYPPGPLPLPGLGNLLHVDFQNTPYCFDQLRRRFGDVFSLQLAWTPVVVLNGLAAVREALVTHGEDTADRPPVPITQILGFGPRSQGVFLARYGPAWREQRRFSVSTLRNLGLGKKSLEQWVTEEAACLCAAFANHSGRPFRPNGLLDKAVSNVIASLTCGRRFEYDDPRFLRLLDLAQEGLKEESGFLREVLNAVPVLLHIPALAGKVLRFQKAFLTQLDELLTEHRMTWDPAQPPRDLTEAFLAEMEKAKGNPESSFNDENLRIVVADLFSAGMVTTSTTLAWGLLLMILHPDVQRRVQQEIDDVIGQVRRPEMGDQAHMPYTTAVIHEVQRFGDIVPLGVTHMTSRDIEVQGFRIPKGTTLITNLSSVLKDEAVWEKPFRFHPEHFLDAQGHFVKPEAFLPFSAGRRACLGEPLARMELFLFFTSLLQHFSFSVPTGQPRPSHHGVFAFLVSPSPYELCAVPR
Chain of Human immunodeficiency virus type 1 integrase (Q7ZJM1 whole entry): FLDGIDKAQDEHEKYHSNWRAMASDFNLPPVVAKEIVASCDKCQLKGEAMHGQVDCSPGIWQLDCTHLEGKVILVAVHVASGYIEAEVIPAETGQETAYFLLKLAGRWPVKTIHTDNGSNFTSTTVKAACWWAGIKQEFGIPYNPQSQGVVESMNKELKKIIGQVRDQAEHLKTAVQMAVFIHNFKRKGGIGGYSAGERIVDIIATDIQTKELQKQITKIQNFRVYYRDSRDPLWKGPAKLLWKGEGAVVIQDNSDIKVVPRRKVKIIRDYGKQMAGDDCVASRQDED
Chain of Human immunodeficiency virus type 1 integrase (Human immunodeficiency virus 1) (Q7ZJM1 as listed by the source): as the sequence (Q7ZJM1 whole entry) above
Chain of Cytochrome P450 3A4 (P08684 whole entry): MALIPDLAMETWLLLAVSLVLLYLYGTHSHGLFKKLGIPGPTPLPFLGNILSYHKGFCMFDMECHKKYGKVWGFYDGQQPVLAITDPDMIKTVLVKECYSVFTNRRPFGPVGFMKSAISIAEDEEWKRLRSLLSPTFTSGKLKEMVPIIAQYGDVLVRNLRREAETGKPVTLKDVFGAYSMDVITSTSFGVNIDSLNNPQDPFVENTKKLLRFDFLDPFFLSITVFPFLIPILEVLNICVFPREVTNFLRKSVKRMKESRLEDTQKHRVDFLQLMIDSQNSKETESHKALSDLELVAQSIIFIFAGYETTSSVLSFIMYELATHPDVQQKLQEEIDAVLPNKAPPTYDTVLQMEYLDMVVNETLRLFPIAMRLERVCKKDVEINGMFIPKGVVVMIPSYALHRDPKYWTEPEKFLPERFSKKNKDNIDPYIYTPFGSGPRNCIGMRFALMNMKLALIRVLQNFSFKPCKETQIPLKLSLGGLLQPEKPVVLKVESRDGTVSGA

O=C(O)/C(O)=C/C(=O)c1cc(Cc2ccc(F)cc2F)cn(Cc2ccccc2F)c1=O
pIC50 [1]: 8.22 | IC90 [2]: 97 nM | Activity [3]: Not Active | pIC50 [4]: < 3.70 | Activity [5]: Not Active | pIC50 [6]: < 3.70 | Activity [7]: Not Active | Activity [8]: Not Active | pIC50 [9]: < 4.19

Reference: ChEMBL document CHEMBL2040715, “Discovery of a Potent HIV Integrase Inhibitor that Leads to a Prodrug with Significant anti-HIV Activity” (ACS Med Chem Lett, 2011)
